Measured values collected from several papers.
Target: Serine/threonine-protein kinase Sgk1 (SGK1, Homo sapiens, UniProt O00141)

| Structure (SMILES) | assay | setting | quantity | result |
| --- | --- | --- | --- | --- |
| CCCS(=O)(=O)Nc1ccc(F)c(C(=O)c2c[nH]c3ncc(-c4ccc(Cl)cc4)cc23)c1F | enzyme activity, inhibitor | 1 µM | inhibition | < 10% |
| O=C(Nc1ccc(Oc2ccc(F)cc2)cc1)N1CCc2ncccc2[C@H]1c1ccc(F)cc1 | cell-free assay, competition with immobilised ligand | 1 µM | remaining binding | 95% |
| Fc1cccc(-n2cnc3c(NCc4nc5c(F)c(F)ccc5[nH]4)nc(N4CCOCC4)nc32)c1 | binding, competition with immobilised ligand | 10 µM | binding vs control | 24% |
| Cc1ccc(Nc2nccc(N(C)c3ccc4c(C)n(C)nc4c3)n2)cc1S(N)(=O)=O | enzyme activity, inhibitor | 10 µM | inhibition | -2% |
| Cn1c(=O)n(-c2ccc(C(C)(C)C#N)cc2)c2c3cc(-c4cnc5ccccc5c4)ccc3ncc21 | enzyme activity, inhibitor | 10 µM | remaining activity | 98% |
| CN(C)C1CCN(CC#Cc2nn(C3CCCC3)c3nc(NCc4ccccc4)ncc23)C1 (stereo not shown) | enzyme activity, inhibitor, FRET | 1 µM | inhibition | 9% |
| CC(C)(C)c1nc2c(s1)c1nc(N)ncc1c1ccc(NS(=O)(=O)c3c(F)cccc3F)c(F)c12 | enzyme activity, inhibitor, radiometric | 1 µM | remaining activity | 87% |
| CNC(=O)c1cc(Oc2ccc(NC(=O)Nc3ccc(Cl)c(C(F)(F)F)c3)cc2)ccn1 | enzyme activity, inhibitor | 10 µM | inhibition | -21% |
| CCC(=N\O)/C(C)=C/c1ccc(F)cc1 | cell-free assay, competition with immobilised ligand | 1 µM | remaining binding | 89% |
| O=C(Nc1cnn(-c2csc(C(=O)NC3COC3)c2)c1)Nc1c(F)cccc1Cl | enzyme activity, inhibitor | 5 µM | remaining activity | 95.4% |
| O=C(NS(=O)(=O)c1ccc(NCC2CCOCC2)c([N+](=O)[O-])c1)c1ccc(N2CCN(Cc3ccc(C(F)(F)F)cc3-c3ccc(Cl)cc3)CC2)cc1Oc1cnc2[nH]ccc2c1 | cell-free assay, competition with immobilised ligand | 1 µM | remaining binding | 88% |
| FC(F)(F)Oc1cccc(-c2cnc3ccc(-c4ccncc4)nn23)c1 | enzyme activity, inhibitor, radiometric | 5 µM | activity vs control | 108% |
| O=C1NC(=O)c2cc(Nc3ccc(F)cc3)c(Nc3ccc(F)cc3)cc21 | cell-free assay | 0.5 µM | remaining signal | 103% |
| Cc1sc(C(=O)NC2COC2)cc1-n1cc(NC(=O)Nc2c(F)cccc2Cl)cn1 | enzyme activity, inhibitor | 10 µM | remaining activity | 115% |
| CNCc1ccc(-c2cc(-c3nc(-c4ccc(S(=O)(=O)C(C)C)cc4)cnc3N)on2)cc1 | enzyme activity, inhibitor | 2 µM | inhibition | 0% |
| Cc1nc(C2CCN(C(=O)c3ccc(OC(F)(F)F)cc3N)CC2)c2ncc(N3CCN(C)CC3)cc2n1 | cell-free assay, competition with immobilised ligand | 1 µM | remaining binding | 100% |
| c1nc2c(Nc3ccc4c(c3)OCCO4)nc(Nc3ccc4c(c3)OCCO4)nc2[nH]1 | enzyme activity, inhibitor | 10 µM | activity vs control | 100% |

| Structure (SMILES) | assay | setting | quantity | result |
| --- | --- | --- | --- | --- |
| CCN(CC)CCNC(=O)c1c(C)[nH]c(/C=C2\C(=O)Nc3ccc(F)cc32)c1C | enzyme activity, inhibitor | 0.3 µM | inhibition | 28% |
| C=CC(=O)Nc1cc(Nc2nccc(Nc3cc(Cl)c(F)cc3C(C)(C)O)n2)c(OC)cc1N1CC[C@@H](N(C)C)C1 | enzyme activity, inhibitor | 1 µM | inhibition | 12% |
| CC/C(=N\NC(=O)NCc1cccc(O)c1)c1ccc(O)c(C)c1O | enzyme activity, inhibitor | 0.1 µM | inhibition | 75.4% |
| O=C(NCCCC1CCCCC1)c1ccc(CNC(=O)c2cnn(-c3ccccc3)c2C(F)(F)F)cc1 | cell-free assay, competition with immobilised ligand | 0.1 µM | remaining binding | 100% |
| N#CCCc1ccc2c(c1)-c1[nH]c3ccc([N+](=O)[O-])cc3c1CC(=O)N2 | cell-free assay | 0.5 µM | remaining signal | 87.9% |
| COc1cc(Nc2cnc(C#N)c(O[C@H](C)CN(C)C)n2)ncc1-c1cnn(C)c1 | enzyme activity, inhibitor, radiometric | 1 µM | remaining activity | 79% |
| Cc1ccc(NC(=O)c2ccc(C)c(C(F)(F)F)c2)cc1C#Cc1nn(C2CCC(O)CC2)c2ncnc(N)c12 (stereo not shown) | cell-free assay | 10 µM | remaining signal | 90% |
| Nc1ncnc2n[nH]c(Nc3ccc(F)cc3)c12 | cell-free assay | 0.5 µM | remaining signal | 91.5% |
| CC(C)(C)C(=O)c1sc(NC2CCCCC2)nc1N | enzyme activity, inhibitor | 10 µM | remaining activity | 91% |
| C[C@@H]1CN(c2cc(-c3n[nH]c4ccc(OC5(C)CC5)cc34)ncn2)C[C@H](C)O1 | cell-free assay, competition with immobilised ligand | 0.1 µM | remaining binding | 89% |
| CCCOc1ccc(OC)c(F)c1C(=O)c1ccc(C(=O)N[C@@H]2CNC[C@H]2NC(=O)c2ccc3[nH]ncc3c2)cc1 | enzyme activity, inhibitor | 0.1 µM | remaining activity | 64% |
| COc1cc(Cl)c(C(=O)N[C@@H](CN[C@H]2CC[C@@H](N)CC2)Cc2ccc(C#N)cc2)cc1-c1ccc(CN[C@H](C)c2ccc(C)cc2)o1 | enzyme activity, inhibitor | 1 µM | remaining activity | 94% |
| CSc1cccnc1N1CCN(Cc2nc3ccccc3[nH]2)CC1 | cell-free assay, competition with immobilised ligand | 1 µM | remaining binding | 82% |
| COc1cc2ncnc(Nc3ccc(Oc4ccccc4)c(C)c3C)c2cc1OC | enzyme activity, inhibitor | 1 µM | inhibition | 0% |
| Nc1ncnc2occ(-c3ccc(NC(=O)Nc4cc(C(F)(F)F)ccc4F)cc3)c12 | cell-free assay, inhibitor | 20 µM | remaining signal | 10% |
| CC(=O)C1=C(C)N(c2cccc(C(F)(F)F)c2)C(=O)N[C@@H]1c1ccc(C#N)nc1 | cell-free assay, competition with immobilised ligand | 1 µM | remaining binding | 100% |
| Nc1nc(Nc2ccccc2)sc1C(=O)c1c(F)cccc1F | enzyme activity, inhibitor | 10 µM | remaining activity | 98% |
